bIAP inhibitor: bovine intestinal alkaline phosphatase inhibitors, primary screen, selectivity assay for TNAP inhibitor project, biochemical, bovine IAP, CDP-star luminescence; purified bovine IAP, 30 min; alkaline phosphatase, intestinal [Bos taurus]; inhibition, % at 20 µM; 190,000 tested, under 10 active; AID 1019, 2008;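 active = over 50% inhibition of intestinal alkaline phosphatase at 20 µM in the single-dose screen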
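Assay system: bovine IAP enzyme; medium: DEA buffer 100 mM, pH 9.8, with MgCl2 1.0 mM, ZnCl2 0.02 mM; doses: 20 µM single dose; incubation: enzyme reaction for 30 min at room temperature; detection: CDP-star luminescence signal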
bIAP act: bovine intestinal alkaline phosphatase activators, primary screen, biochemical, bovine IAP, CDP-star luminescence. alkaline phosphatase, intestinal [Bos taurus]. purified bovine IAP, 30 min; stronger effect = higher value; fold of DMSO-control signal, blank-subtracted. activation factor at 20 µM. 200,000 tested, 0.17% active. AID 1016, 2008;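 active = activation factor of 2 or more at 20 µM, a signal rise over negative controls twice the positive control's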
mIAP activ: activators of mouse IAP, primary screen, biochemical, luminescence, uHTS | intestinal alkaline phosphatase [Mus musculus] | muIAP, CDP-Star luminescence, 30 min; stronger effect = higher value; 1 = vehicle-only enzyme signal, 0 = enzyme-free wells | activation factor at 10 µM | 330,000 tested, 0.24% active | AID 2805, 2010;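 active = activation factor of at least 2 at 20 µM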
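also added = chemiluminescent substrate CDP-Star | test system = mouse IAP enzyme | signal = chemiluminescence readout | compound = DMSO-dissolved test compounds | incubation = 30 min at room temperature | benchmarks = DMSO wells, no-enzyme wells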
hIAP act: human IAP activators, primary screen, biochemical, luminescence, uHTS; purified human IAP, CDP-Star luminescence, 30 min; stronger effect = higher value; 1 = vehicle-only enzyme, 0 = enzyme-free background; Intestinal-type alkaline phosphatase (Homo sapiens), P09923; activation factor at 10 µM; 330,000 tested, 0.16% active;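 active = activation factor of the enzyme at least 2-fold when tested at 20 µM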
Target sequence (P09923 whole entry, looked up): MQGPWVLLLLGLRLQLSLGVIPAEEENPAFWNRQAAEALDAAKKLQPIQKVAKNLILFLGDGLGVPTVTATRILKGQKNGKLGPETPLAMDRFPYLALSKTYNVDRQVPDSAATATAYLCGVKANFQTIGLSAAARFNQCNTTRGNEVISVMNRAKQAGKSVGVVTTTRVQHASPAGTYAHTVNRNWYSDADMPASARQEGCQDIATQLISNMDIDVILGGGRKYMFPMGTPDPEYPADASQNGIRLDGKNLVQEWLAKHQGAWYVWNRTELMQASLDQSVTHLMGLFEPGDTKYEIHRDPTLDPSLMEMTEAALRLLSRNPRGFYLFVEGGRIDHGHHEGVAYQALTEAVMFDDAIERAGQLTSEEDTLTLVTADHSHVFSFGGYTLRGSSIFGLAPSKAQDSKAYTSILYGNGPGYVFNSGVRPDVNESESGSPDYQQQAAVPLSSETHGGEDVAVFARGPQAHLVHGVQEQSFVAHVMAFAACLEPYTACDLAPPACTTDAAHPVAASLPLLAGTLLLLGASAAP
hIAP inh: human IAP inhibitors, primary screen, biochemical, luminescence, uHTS | Intestinal-type alkaline phosphatase (Homo sapiens), P09923 | inhibition, % at 10 µM | purified IAP, CDP-Star luminescence, 30 min | 330,000 tested, 0.12% active;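 active = inhibition reaching a set limit with compound at 10 µM in the primary screen, cut at about 35% in these data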;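 also: plate controls were DMSO wells with enzyme for no effect and no-enzyme buffer wells for full effect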
mIAP inh: inhibitors of mouse IAP, primary screen, biochemical, luminescence, uHTS; intestinal alkaline phosphatase [Mus musculus]; purified mouse IAP, CDP-Star luminescence, 30 min; inhibition, % at 10 µM; 330,000 tested, 0.2% active; AID 2806, 2010;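 active = inhibition of at least 40% at 10 µM in the primary screen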;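 also: plate controls were DMSO with enzyme for no effect and no enzyme wells for full effect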
mIAP inh conf: inhibitors of mouse IAP, confirmation, biochemical, luminescence, single concentration. inhibition, % at 10 µM. purified mouse IAP, CDP-Star luminescence, 30 min. shares compounds with mIAP inh. 11,000 tested, 4.7% active;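 active = inhibition of at least 40% at 10 µM in either of the two replicates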;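 also: plate controls were DMSO wells with enzyme for no effect and buffer wells lacking enzyme for full effect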
An asterisk follows results filed as active. In the library only some 0.72% were active in any assay of this set; here they are far more common.

`COC(=O)c1ccc(NC(=S)NC2CC2)cc1` gave bIAP inhibitor -2, bIAP act 1, mIAP activ 1.1, hIAP act 0.91, hIAP inh 9 and mIAP inh -6.
`CC1=NN2C(=N)/C(=C\c3ccc(SCc4ccccc4)o3)C(=O)N=C2S1` gave bIAP inhibitor 14, bIAP act 0.9, mIAP activ 0.85, hIAP act 1, hIAP inh 0 and mIAP inh 15.
Screening CC(C)=CCc1c(O)ccc(C2COc3c(CC=C(C)C)c(O)cc(O)c3C2=O)c1O (centres undefined) returned mIAP activ 0.86, hIAP act 1.1, hIAP inh -11 and mIAP inh 14.
`COc1ccc(S(=O)(=O)/N=C2/NC(=O)/C(=C\c3ccco3)S2)cc1` gave bIAP inhibitor -41, bIAP act 1.4, mIAP activ 0.42, hIAP act 0.98, hIAP inh 2, mIAP inh 58* and mIAP inh conf 64*.
`C1CCN(C2CCN(c3nc4nonc4nc3N3CCSCC3)CC2)C1` gave bIAP inhibitor -12, bIAP act 1.1, mIAP activ 0.93, hIAP act 0.87, hIAP inh 13 and mIAP inh 7.
CC(NC(=O)Nc1ccccc1)C(c1cccs1)N1CCOCC1 (centres undefined) was read as bIAP inhibitor 4, bIAP act 1, mIAP activ 1, hIAP act 0.97, hIAP inh 3 and mIAP inh -2.
For O=C1c2c(O)cc(O)cc2O[C@H](c2ccc(O)cc2)[C@H]1O the results were mIAP activ 0.89, hIAP act 1, hIAP inh -3 and mIAP inh 11.
For CCOc1ccccc1N1CCN(S(=O)(=O)c2ccc3c4c(cccc24)C(=O)N3)CC1 the results were bIAP inhibitor 6, bIAP act 0.9, mIAP activ 0.41, hIAP act 1.1, hIAP inh -10, mIAP inh 59* and mIAP inh conf 56*.
For O=C(Nc1nc(-c2ccco2)c(-c2ccco2)s1)c1c(F)cccc1Cl the results were mIAP activ 0.3, hIAP act 0.84, hIAP inh 16, mIAP inh 70* and mIAP inh conf 72*.
`CSc1cccc(NC(=O)Nc2ccc(Cl)cc2)c1` gave bIAP inhibitor 6, bIAP act 0.9, mIAP activ 2.5*, hIAP act 0.94, hIAP inh 6, mIAP inh -148 and mIAP inh conf -106.
Screening C#CCOCCOCCOCCNc1nc(N2CCN(C(=O)CCCCCCCCCCNC(=O)[C@H](CCCCN)n3cc(C)nn3)CC2)nc(N2CCN(C(=O)CCCCCCCCCCNC(=O)[C@H](CCCN=C(N)N)n3cc(C[C@@H](C)CC)nn3)CC2)n1 returned mIAP activ 3.1*, hIAP act 1.3, hIAP inh -28, mIAP inh -215 and mIAP inh conf -295.
Cc1ncc([N+](=O)[O-])n1CCOC(=O)NC(NCc1ccccc1)C(Cl)(Cl)Cl (centres undefined) was read as bIAP inhibitor -2, bIAP act 1, mIAP activ 0.97, hIAP act 0.99, hIAP inh 1 and mIAP inh 3.
O=C(O)CCN1C(=O)/C(=C\c2ccc(-c3nc4ccccc4s3)o2)SC1=S was read as bIAP act 0.4, mIAP activ 0.47, hIAP act 1.2, hIAP inh -19, mIAP inh 53* and mIAP inh conf 62*.
Screening N#CC1=C(N)SC(N)=C(C#N)C1c1ccoc1 returned bIAP inhibitor -10, bIAP act 1.1, mIAP activ 0.23, hIAP act 0.92, hIAP inh 8, mIAP inh 77* and mIAP inh conf 76*.
CCN(C(=O)CSc1ncn[nH]1)C1CCCCC1 was read as bIAP inhibitor 8, bIAP act 0.9, mIAP activ 0.93, hIAP act 0.93, hIAP inh 7 and mIAP inh 7.
CC(=C\c1ccco1)/C=C1/SC(=S)N(CC(=O)O)C1=O was read as mIAP activ 0.49, hIAP act 0.91, hIAP inh 9, mIAP inh 51* and mIAP inh conf 50*.
Screening COc1cccc(NC(=O)C2CCN(Cc3cnn(-c4ccccc4)c3-n3cccc3)CC2)c1 returned bIAP inhibitor -299, bIAP act 4*, mIAP activ 2.8*, hIAP act 1, hIAP inh 0, mIAP inh -180 and mIAP inh conf -101.
C[C@H](CO)N1C[C@H](C)[C@@H](CN(C)S(=O)(=O)c2ccccc2)Oc2ccc(NC(=O)Cc3ccccc3)cc2C1=O was read as mIAP activ 1.3, hIAP act 0.98, hIAP inh 2 and mIAP inh -26.
Screening Cc1cc(C)nc(Nc2n[nH]c(COc3ccccc3)n2)n1 returned bIAP inhibitor -26, bIAP act 1.3, mIAP activ 1, hIAP act 1.1, hIAP inh -5 and mIAP inh -1.
Cc1sc2nc(CN3CCN(S(=O)(=O)c4cccc5nonc45)CC3)[nH]c(=O)c2c1C was read as bIAP inhibitor 7, bIAP act 0.9, mIAP activ 0.91, hIAP act 1, hIAP inh 0 and mIAP inh 9.
Screening C#CCOCCOCCOCCNc1nc(N2CCN(C(=O)CCCCCCCCCCNC(=O)[C@H]([C@@H](C)CC)n3cc(CCCCN=C(N)N)nn3)CC2)nc(N2CCN(C(=O)CCCCCCCCCCNC(=O)[C@H](CCCCN)n3cc(C[C@@H](C)CC)nn3)CC2)n1 returned mIAP activ 4*, hIAP act 1.2, hIAP inh -20, mIAP inh -296 and mIAP inh conf inactive.
`C=CCNC(=S)NNC(=O)c1ccco1` gave bIAP inhibitor -26, bIAP act 1.3, mIAP activ 0.9, hIAP act 1.4, hIAP inh -37 and mIAP inh 10.
Screening C#CCOCCOCCOCCNc1nc(N2CCN(C(=O)CCCCCCCCCCNC(=O)[C@H](CO)n3cc(CCCSC)nn3)CC2)nc(N2CCN(C(=O)CCCCCCCCCCNC(=O)[C@H](CO)n3cc(CCCSC)nn3)CC2)n1 returned mIAP activ 1.6, hIAP act 1.2, hIAP inh -19 and mIAP inh -57.
CCC1=NN2C(=N)/C(=C/c3c(C)nn(-c4ccccc4)c3Cl)C(=O)N=C2S1 was read as bIAP inhibitor 5, bIAP act 0.9, mIAP activ 1.1, hIAP act 1.1, hIAP inh -6 and mIAP inh -8.
Screening Cc1ccc2c(c1)C1C=CCC1C(C(=O)O)N2 (centres undefined) returned bIAP inhibitor 7 and bIAP act 0.9.
O=C(N/N=C/c1ccco1)c1cc(-c2ccc(Br)s2)[nH]n1 was read as mIAP activ 0.84, hIAP act 0.98, hIAP inh 2 and mIAP inh 16.

Bioassay records: PubChem, Sanford-Burnham Center for Chemical Genomics
